Results from ChEMBL document CHEMBL4270490, “Synthesis and biological evaluation of morpholine-substituted diphenylpyrimidine derivatives (Mor-DPPYs) as potent EGFR T790M inhibitors with improved activity toward the gefitinib-resistant non-small cell lung cancers (NSCLC)” (Eur J Med Chem, 2017).

Tests used:
NCI-H1975 [1] = assay: Antiproliferative activity against human NCI-H1975 cells incubated for 72 hrs by MTT assay; format: functional, cell-based; conditions: NCI-H1975, 72 h
A-431 = assay: Antiproliferative activity against human A431 cells incubated for 72 hrs by MTT assay; format: functional, cell-based; conditions: A-431, 72 h
HCC827 = assay: Antiproliferative activity against human HCC827 cells incubated for 72 hrs by MTT assay; format: functional, cell-based; conditions: HCC827, 72 h
[2] = Antiproliferative activity against NHBE cells incubated for 72 hrs by MTT assay; format: ADME, cell-based; conditions: Homo sapiens
A549 = assay: Antiproliferative activity against human A549 cells incubated for 72 hrs by MTT assay; format: functional, cell-based; conditions: A549, 72 h
NCI-H1975 [3] = assay: Antitumor activity against human NCI-H1975 cells xenografted in STOCK-Foxn1nu/Nju nude mouse assessed as inhibition of tumor growth at 20 mg/kg/day, po qd for 14 days relative to untreated control; format: functional; conditions: 336 h, read-out: TGI
Outline: (§1)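 Female/male unstated; 5–6-week-old nude mice (20–25 g) implanted subcutaneously in the right oxter with 3×10⁶ H1975 cells in 0.1 mL PBS. After 3 days, mice were randomised into groups and dosed orally once daily for 14 days at 10, 20 or 50 mg/kg; controls received oral 25% PEG-400. Tumour volume was taken as A×B²/2. Body weight and mortality were monitored. Tumours were weighed at sacrifice. n = 5.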

[4] = test system: Epidermal growth factor receptor (Homo sapiens), P00533 [L858R,T790M]; assay: Inhibition of EGFR L858R/T790M mutant phosphorylation in human NCI-H1975 cells assessed as reduction in AKT phosphorylation at 0.2 to 5 uM by Western blotting assay; format: cell-based
Epidermal growth factor receptor (Homo sapiens), P00533 [L858R,T790M], sequence (P00533 whole entry T790M/L858R, looked up): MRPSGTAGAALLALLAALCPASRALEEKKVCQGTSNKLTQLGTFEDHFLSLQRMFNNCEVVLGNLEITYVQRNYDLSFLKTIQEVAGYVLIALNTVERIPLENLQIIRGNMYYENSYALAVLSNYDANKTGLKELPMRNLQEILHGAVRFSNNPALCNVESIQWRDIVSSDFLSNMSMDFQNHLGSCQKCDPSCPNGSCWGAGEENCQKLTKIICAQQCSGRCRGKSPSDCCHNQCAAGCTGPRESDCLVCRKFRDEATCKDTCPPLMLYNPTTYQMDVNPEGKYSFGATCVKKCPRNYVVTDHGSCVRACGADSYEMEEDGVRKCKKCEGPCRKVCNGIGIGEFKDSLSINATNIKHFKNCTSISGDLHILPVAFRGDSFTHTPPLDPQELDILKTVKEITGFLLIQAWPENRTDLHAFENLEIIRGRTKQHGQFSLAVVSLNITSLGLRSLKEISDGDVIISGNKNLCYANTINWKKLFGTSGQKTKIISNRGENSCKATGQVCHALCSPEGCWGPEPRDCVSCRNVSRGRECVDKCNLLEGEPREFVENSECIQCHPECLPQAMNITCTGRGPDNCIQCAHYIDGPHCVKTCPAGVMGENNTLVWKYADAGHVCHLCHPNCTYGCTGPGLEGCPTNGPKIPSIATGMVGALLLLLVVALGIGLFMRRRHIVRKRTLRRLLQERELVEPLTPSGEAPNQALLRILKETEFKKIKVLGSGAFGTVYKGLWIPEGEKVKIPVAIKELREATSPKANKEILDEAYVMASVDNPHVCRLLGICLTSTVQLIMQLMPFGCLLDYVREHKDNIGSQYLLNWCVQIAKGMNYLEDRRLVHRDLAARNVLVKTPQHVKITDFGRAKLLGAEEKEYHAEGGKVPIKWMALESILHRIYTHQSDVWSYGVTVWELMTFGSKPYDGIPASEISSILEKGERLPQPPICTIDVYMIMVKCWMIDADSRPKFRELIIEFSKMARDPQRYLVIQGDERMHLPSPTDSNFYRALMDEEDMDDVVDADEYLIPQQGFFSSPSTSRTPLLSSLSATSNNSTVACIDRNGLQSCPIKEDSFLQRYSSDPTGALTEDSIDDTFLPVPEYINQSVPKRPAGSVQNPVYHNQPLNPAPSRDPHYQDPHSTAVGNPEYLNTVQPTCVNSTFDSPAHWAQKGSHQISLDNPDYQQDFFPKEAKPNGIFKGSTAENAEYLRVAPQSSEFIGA
Outline: (§2)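 H1975 and A431 cells were treated and then lysed. Lysates were cleared at 12,000 g, 15 min, 4 °C. 50 µg protein was run on 8–12% SDS-PAGE and transferred to PVDF. Membranes were blocked in 5% skim milk, then probed for EGFR, p-EGFR, AKT, p-AKT, ERK, p-ERK and actin. Detection was by ECL. Band IOD was normalized to actin.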

[5] = test system: Epidermal growth factor receptor (Homo sapiens), P00533 [L858R,T790M]; assay: Inhibition of EGFR L858R/T790M mutant phosphorylation in human NCI-H1975 cells at 5 uM by Western blotting assay; format: cell-based; outline: as §2
NCI-H1975 [6] = assay: Antitumor activity against human NCI-H1975 cells xenografted in STOCK-Foxn1nu/Nju nude mouse assessed as inhibition of tumor growth at 10 mg/kg/day, po qd for 14 days relative to untreated control; format: functional; conditions: 336 h, read-out: TGI
Outline: (§3)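 Nude mice (STOCK-Foxn1nu/Nju, 5–6 weeks, 20–25 g) were given s.c. 3×10⁶ H1975 cells in 0.1 mL PBS in the right oxter. Dosing began three days after implant, with random allocation to groups. Doses were 10, 20 or 50 mg/kg, oral, once daily for 14 days; vehicle controls got oral 25% PEG-400. Tumor volume was taken as A×B²/2 from perpendicular diameters. Tumors were excised and weighed at the end. n = 5, mean ±SD.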

Mus musculus [7] = assay: Toxicity in human NCI-H1975 cells xenografted STOCK-Foxn1nu/Nju nude mouse assessed as drug tolerability 10 to 50 mg/kg/day, po qd for 14 days relative to untreated control; format: organism-based; conditions: in vivo, 336 h; outline: as §1
[8] = test system: Epidermal growth factor receptor (Homo sapiens), P00533 [L858R,T790M]; assay: Inhibition of EGFR L858R/T790M mutant phosphorylation in human NCI-H1975 cells assessed as reduction in ERK phosphorylation at 0.2 to 5 uM by Western blotting assay; format: cell-based; outline: as §2
Mus musculus [9] = assay: Toxicity in human NCI-H1975 cells xenografted STOCK-Foxn1nu/Nju nude mouse assessed as body weight loss 10 to 50 mg/kg/day, po qd for 14 days relative to untreated control; format: organism-based; conditions: in vivo, 336 h
Outline: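 Body weight was tracked over 14 days of once-daily oral dosing at 10, 20 or 50 mg/kg, against 25% PEG-400 vehicle. Mice were nude (STOCK-Foxn1nu/Nju, 5–6 weeks, 20–25 g) carrying s.c. H1975 xenografts (3×10⁶ cells in PBS). Dosing started three days after implant. n = 5, mean ±SD.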

[10] = molecular target: T1, Epidermal growth factor receptor (Homo sapiens, UniProt P00533); assay: Inhibition of wild type EGFR phosphorylation in human A431 cells assessed as reduction in ERK phosphorylation at 0.2 to 5 uM by Western blotting assay; format: cell-based; outline: as §2
T1 sequence (P00533 whole entry): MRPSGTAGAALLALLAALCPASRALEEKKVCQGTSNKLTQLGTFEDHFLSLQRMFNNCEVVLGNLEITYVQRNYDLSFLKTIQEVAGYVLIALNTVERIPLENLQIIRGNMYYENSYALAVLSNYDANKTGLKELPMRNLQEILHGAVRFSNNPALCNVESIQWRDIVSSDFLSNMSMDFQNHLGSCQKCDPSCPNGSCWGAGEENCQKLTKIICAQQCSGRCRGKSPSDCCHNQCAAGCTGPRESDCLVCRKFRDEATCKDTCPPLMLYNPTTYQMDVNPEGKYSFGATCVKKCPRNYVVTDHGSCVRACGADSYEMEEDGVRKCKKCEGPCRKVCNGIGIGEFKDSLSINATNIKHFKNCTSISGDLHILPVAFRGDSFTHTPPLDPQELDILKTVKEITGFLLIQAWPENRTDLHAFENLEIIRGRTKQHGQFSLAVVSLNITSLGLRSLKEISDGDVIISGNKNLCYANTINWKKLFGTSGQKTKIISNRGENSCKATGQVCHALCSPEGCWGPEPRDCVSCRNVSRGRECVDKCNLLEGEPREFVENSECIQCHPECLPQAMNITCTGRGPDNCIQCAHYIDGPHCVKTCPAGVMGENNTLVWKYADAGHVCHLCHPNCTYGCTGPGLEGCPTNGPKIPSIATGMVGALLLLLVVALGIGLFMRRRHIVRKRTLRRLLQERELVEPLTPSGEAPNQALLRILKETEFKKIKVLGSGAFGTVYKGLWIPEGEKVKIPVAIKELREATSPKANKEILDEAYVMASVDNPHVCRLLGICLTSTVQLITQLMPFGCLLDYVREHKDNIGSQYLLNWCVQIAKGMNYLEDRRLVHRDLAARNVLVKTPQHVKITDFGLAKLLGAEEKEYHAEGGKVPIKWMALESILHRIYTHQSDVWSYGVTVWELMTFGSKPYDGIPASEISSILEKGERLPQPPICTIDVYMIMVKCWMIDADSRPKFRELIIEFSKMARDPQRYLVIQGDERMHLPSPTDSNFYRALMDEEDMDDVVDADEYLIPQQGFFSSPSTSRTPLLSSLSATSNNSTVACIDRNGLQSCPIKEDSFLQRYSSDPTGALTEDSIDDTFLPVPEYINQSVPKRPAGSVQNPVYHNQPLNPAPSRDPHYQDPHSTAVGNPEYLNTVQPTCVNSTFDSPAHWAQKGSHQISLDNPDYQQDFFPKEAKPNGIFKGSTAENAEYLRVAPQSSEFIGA

[11] = test system: Epidermal growth factor receptor (Homo sapiens), P00533 [L858R,T790M]; assay: Inhibition of EGFR L858R/T790M mutant phosphorylation in human NCI-H1975 cells at 0.2 to 5 uM by Western blotting assay; format: cell-based; outline: as §2
NCI-H1975 [12] = assay: Antitumor activity against human NCI-H1975 cells xenografted in STOCK-Foxn1nu/Nju nude mouse assessed as inhibition of tumor growth at 50 mg/kg/day, po qd for 14 days relative to untreated control; format: functional; conditions: 336 h, read-out: TGI; outline: as §3
NCI-H1975 [13] = assay: Antitumor activity against human NCI-H1975 cells xenografted in STOCK-Foxn1nu/Nju nude mouse assessed as inhibition of tumor growth at 10 to 50 mg/kg/day, po qd for 14 days relative to untreated control; format: functional, organism-based; outline: as §3
[14] = molecular target: T1, Epidermal growth factor receptor; assay: Inhibition of wild type EGFR phosphorylation in human A431 cells assessed as reduction in AKT phosphorylation at 0.2 to 5 uM by Western blotting assay; format: cell-based; outline: as §2
Mus musculus [15] = assay: Toxicity in human NCI-H1975 cells xenografted STOCK-Foxn1nu/Nju nude mouse assessed as mouse mortality 10 to 50 mg/kg/day, po qd for 14 days relative to untreated control; format: organism-based; conditions: in vivo, 336 h; outline: as §1
[16] = molecular target: T1, Epidermal growth factor receptor; assay: Inhibition of wild type EGFR phosphorylation in human A431 cells at 0.2 to 5 uM by Western blotting assay; format: cell-based; outline: as §2
[17] = molecular target: T1, Epidermal growth factor receptor; format: cell-based, Sf9
[18] = molecular target: Epidermal growth factor receptor (Homo sapiens, UniProt P00533, L858R/T790M); assay: biochemical; format: cell-based, Sf9
Epidermal growth factor receptor (Homo sapiens, UniProt P00533, L858R/T790M), sequence (P00533 25-1210 T790M/L858R limits assumed): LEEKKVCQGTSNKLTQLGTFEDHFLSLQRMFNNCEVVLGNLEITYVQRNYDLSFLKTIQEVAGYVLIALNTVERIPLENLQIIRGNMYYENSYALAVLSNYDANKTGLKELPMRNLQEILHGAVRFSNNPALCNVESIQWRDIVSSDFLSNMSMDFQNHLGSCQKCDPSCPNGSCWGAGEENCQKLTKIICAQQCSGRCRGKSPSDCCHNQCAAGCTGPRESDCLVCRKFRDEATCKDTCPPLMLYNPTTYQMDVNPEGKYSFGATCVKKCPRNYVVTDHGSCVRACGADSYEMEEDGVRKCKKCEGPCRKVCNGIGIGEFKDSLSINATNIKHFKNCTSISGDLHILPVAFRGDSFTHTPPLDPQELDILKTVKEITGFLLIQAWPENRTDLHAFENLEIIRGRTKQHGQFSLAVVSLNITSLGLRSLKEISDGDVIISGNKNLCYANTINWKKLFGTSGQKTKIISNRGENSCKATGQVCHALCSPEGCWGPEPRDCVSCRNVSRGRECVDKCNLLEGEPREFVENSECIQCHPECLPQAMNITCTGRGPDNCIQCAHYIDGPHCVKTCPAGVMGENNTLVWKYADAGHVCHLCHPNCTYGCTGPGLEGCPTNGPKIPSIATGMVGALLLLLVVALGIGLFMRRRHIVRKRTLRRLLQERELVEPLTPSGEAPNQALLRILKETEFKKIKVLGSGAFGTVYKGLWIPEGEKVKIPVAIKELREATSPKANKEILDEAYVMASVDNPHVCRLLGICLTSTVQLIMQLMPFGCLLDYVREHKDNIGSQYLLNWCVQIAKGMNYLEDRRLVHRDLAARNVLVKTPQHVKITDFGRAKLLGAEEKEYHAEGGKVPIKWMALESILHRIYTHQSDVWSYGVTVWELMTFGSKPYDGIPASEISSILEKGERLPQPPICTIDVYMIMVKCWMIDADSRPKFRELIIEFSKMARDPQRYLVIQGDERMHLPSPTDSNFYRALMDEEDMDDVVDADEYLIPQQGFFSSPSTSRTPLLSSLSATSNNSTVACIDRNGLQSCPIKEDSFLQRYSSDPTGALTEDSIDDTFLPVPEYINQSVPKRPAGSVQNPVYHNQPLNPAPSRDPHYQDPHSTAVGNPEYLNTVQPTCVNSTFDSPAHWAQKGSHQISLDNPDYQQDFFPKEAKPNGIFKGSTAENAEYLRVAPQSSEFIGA

Structure (SMILES)	IC50 (NCI-H1975 [1]) [nM]	IC50 (A-431) [nM]	IC50 (HCC827) [nM]	IC50 [2] [µM]	IC50 (A549) [µM]	IC50 [17] [nM]	IC50 [18] [nM]	also measured
C=CC(=O)Nc1ccccc1Nc1nc(Nc2ccc(OCCN3CCOCC3)cc2)ncc1Cl	240	478	524	> 40	4.7	–	–	–
C=CC(=O)Nc1cc(Nc2nccc(-c3cn(C)c4ccccc34)n2)c(OC)cc1N(C)CCN(C)C [OSIMERTINIB]	–	–	–	–	–	–	–	inhibition in vivo at 20 mg/kg/day (NCI-H1975 [3]): 98.8%
C=CC(=O)Nc1cccc(Nc2nc(Nc3ccc(CN4CCOCC4)cc3)ncc2Cl)c1	37	382	44	> 40	4.45	–	–	inhibition [4]: Dose-dependent effect; inhibition [5]: 100%; inhibition in vivo at 10 mg/kg/day (NCI-H1975 [6]): 39%; Activity (Mus musculus [7]): Non-Toxic; inhibition [8]: Dose-dependent effect; Activity (Mus musculus [9]): < 5%; inhibition (INH) [10]: Dose-dependent effect; inhibition [11]: Dose-dependent effect; inhibition in vivo at 50 mg/kg/day (NCI-H1975 [12]): 64.6%; TGI (NCI-H1975 [13]): Dose-dependent effect; inhibition (INH) [14]: Dose-dependent effect; Activity (Mus musculus [15]): Non-Toxic; inhibition (INH) [16]: Dose-dependent effect; inhibition in vivo at 20 mg/kg/day (NCI-H1975 [3]): 45.3%
C=CC(=O)Nc1cccc(Nc2nc(Nc3ccc(OCCN4CCOCC4)cc3)ncc2Cl)c1	215	385	43	31.5	5.71	961	94.7	–
C=CC(=O)Nc1cccc(Nc2nc(Nc3ccc(CN4CCOCC4)cc3OC)ncc2Cl)c1	287	2060	52	28.8	16.6	> 500	17	–
C=CC(=O)Nc1ccccc1Nc1nc(Nc2ccc(NC(=O)CN3CCOCC3)cc2)ncc1Cl	128	104	491	21.6	5.11	592	21.7	–
C=CC(=O)Nc1cccc(Nc2nc(Nc3ccc(CC(=O)N4CCOCC4)cc3)ncc2Cl)c1	256	760	58	22	1.66	< 500	96.6	–
C=CC(=O)Nc1cccc(Nc2nc(Nc3ccc(N4CCN(C(C)=O)CC4)cc3OC)ncc2C(F)(F)F)c1 [ROCILETINIB]	299	–	31	> 40	3.24	–	–	inhibition in vivo at 50 mg/kg/day (NCI-H1975 [12]): 70.2%
C=CC(=O)Nc1cccc(Nc2nc(Nc3ccc(OCCN4CCOCC4)c(Cl)c3)ncc2Cl)c1	500	870	57	22.4	14	> 1000	> 100	–
C=CC(=O)Nc1cccc(Nc2nc(Nc3ccc(CN4CCOCC4)cc3)ncc2F)c1	609	444	41	22.7	4.46	500	80.8	–
C=CC(=O)Nc1ccccc1Nc1nc(Nc2ccc(CN3CCOCC3)cc2)ncc1Cl	104	112	995	> 40	2.64	> 800	15.3	–
C=CC(=O)Nc1ccccc1Nc1nc(Nc2ccc(OCCCN3CCOCC3)cc2)ncc1Cl	217	584	587	> 40	4.74	767	21.5	–
C=CC(=O)Nc1cccc(Oc2nc(Nc3ccc(CC(=O)N4CCOCC4)cc3)ncc2Cl)c1	296	2190	48	> 40	2.94	996	101	–
C=CC(=O)Nc1ccccc1Nc1nc(Nc2ccc(OCC(=O)N3CCOCC3)cc2)ncc1Cl	132	42	418	39.5	2.65	143	24.8	–
